# In ChEMBL document CHEMBL1157181, “Novel antioxidant agents deriving from molecular combination of Vitamin C and NO-donor moieties” (Bioorg Med Chem, 2008):
# The source made the active and inactive calls. The rule behind the calls is not given here.
# Tests used:
# Aorta [1] = test: Vasorelaxation activity in Wistar rat thoracic aorta assessed as inhibition of L-phenylephrine-induced contraction in presence of 1 uM 1H-[1,2,4]oxadiazolo[4,3-a]quinoxalin-1-one; type: functional, tissue-based
# Procedure, shortened: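 Denuded Wistar rat aortic strips with 1 μM ODQ added to the bath 5 min before contraction with 1 μM L-phenylephrine. Cumulative relaxant concentrations are added at plateau, and EC50 is given ± SEM (μM).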
# [2] = Dissociation constant, pKa of the compound; type: physicochemical
# Procedure, shortened: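 Potentiometric titration, at least four runs per compound, of about 1 mM aqueous solutions with ionic strength 0.15 M (KCl). Solutions acidified to pH 1.8 with 0.5 N HCl, then titrated with standardised 0.5 N KOH to pH 10.5, under argon at 25.0 ± 0.1 °C. For poorly soluble compounds, at least five titrations in 15-50 wt% methanol, extrapolated to zero cosolvent (Yasuda-Shedlovsky).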
# Aorta [3] = test: Vasorelaxation activity in Wistar rat thoracic aorta assessed as inhibition of L-phenylephrine-induced contraction; type: functional, tissue-based
# Procedure, shortened: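 Endothelium-denuded thoracic aorta strips from male Wistar rats (180–200 g) equilibrated 120 min and contracted with 1 μM L-phenylephrine. At plateau, cumulative concentrations of the test agent are added. EC50 is given ± SEM (μM).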
# [4] = Distribution coefficient, log D at pH 1.0 after 4 hrs by shake flask method; type: physicochemical; conditions: octanol/water
# Procedure, shortened: (§1)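 Shake-flask n-octanol/buffer partition at room temperature, pH 1.0 (HCl) or pH 7.4 (phosphate), ionic strength 0.15 M KCl. Phases are presaturated by shaking for 4 h. Solute is about 0.1 mM in the aqueous phase, shaken about 20 min and centrifuged. Aqueous concentration is read by UV at λmax, with at least seven log D values per compound.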
# [5] = Distribution coefficient, log D at pH 7.4 after 4 hrs by shake flask method; type: physicochemical; conditions: octanol/water; procedure, shortened: as §1
# Hepatocyte [6] = test: Antioxidant activity Wistar rat hepatocyte membrane assessed as Fe(3+)-ADP/NADPH-induced lipid peroxidation by TBA assay; type: functional, cell-based
# Procedure, shortened: (§2)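 Microsomes from male Wistar rat liver (180–200 g) in Tris-HCl/KCl pH 7.4 (2 mg protein/mL) with ADP 1 mM and FeCl3 50 μM, plus compound in DMSO (≤5%). Peroxidation started with NADPH 0.4 mM at 37 °C and sampled to 30 min. TBARS read at 543 nm against an MDA standard. Inhibition is taken from the 30-min plateau, with IC50 by nonlinear regression.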
# Hepatocyte [7] = test: Antioxidant activity Wistar rat hepatocyte membrane assessed as Fe(3+)-ADP/NADPH-induced lipid peroxidation at 1 mM by TBA assay; type: functional, cell-based; procedure, shortened: as §2
# [8] = Distribution coefficient, log D at pH 7.4 after 4 hrs; type: physicochemical; conditions: octanol/water; procedure, shortened: as §1
# Hepatocyte [9] = test: Antioxidant activity Wistar rat hepatocyte membrane assessed as Fe(3+)-ADP/NADPH-induced lipid peroxidation at 50 uM by TBA assay; type: functional; procedure, shortened: as §2
EC50 (Aorta [1]),pKa [2],EC50 (Aorta [3]),logD at 4 h [4],logD at 4 h [5],logD at 4 h [8],SMILES,IC50 (Hepatocyte [6]),Activity (Hepatocyte [7]),Activity (Hepatocyte [9])
,7.54,,-1.41,-1.61,,COC1=C(O)C(=O)O[C@@H]1[C@@H](O)CO,> 1000 µM,,
,3.23,,-1.44,,< -2,COC1=C(O)[C@@H]([C@@H](O)CO)OC1=O,,inactive,
,,,-1.65,,,O=C1O[C@H]([C@@H](O)CO)C(O)=C1O [ASCORBIC ACID],,,77%
,3.19,,-0.26,,< -2,O=C1OC(C(O)CO)C(O)=C1OCCCO[N+](=O)[O-] (configuration not stated),,inactive,
> 100 µM,7.55,55 µM,-0.48,-0.55,,O=C1OC(C(O)CO)C(OCCCO[N+](=O)[O-])=C1O (configuration not stated),454 µM,,

# Second part, the molecule before the results:
SMILES,EC50 (Aorta [1]),pKa [2],EC50 (Aorta [3]),logD at 4 h [4],logD at 4 h [5],logD at 4 h [8],IC50 (Hepatocyte [6]),Activity (Hepatocyte [7]),Activity (Hepatocyte [9])
O=C1OC(C(O)CO)C(OCCCCC(CO[N+](=O)[O-])O[N+](=O)[O-])=C1O (configuration not stated),> 100 µM,7.64,0.72 µM,0.78,0.66,,28 µM,,
O=C1OC(C(O)CO)C(OCCCOc2no[n+]([O-])c2S(=O)(=O)c2ccccc2)=C1O (configuration not stated),7 µM,7.62,0.034 µM,1.18,0.98,,80 µM,,
O=C1OC(C(O)CO)C(OCCCOc2no[n+]([O-])c2-c2ccccc2)=C1O (configuration not stated),80.9 µM,7.6,3.8 µM,1.53,1.13,,17 µM,,
NC(=O)c1c(COC2=C(O)C(=O)OC2C(O)CO)no[n+]1[O-] (configuration not stated),> 100 µM,7.07,6 µM,-0.99,-1.44,,> 1000 µM,,
O=C1OC(C(O)CO)C(OCCCCCCO[N+](=O)[O-])=C1O (configuration not stated),> 100 µM,7.6,2.1 µM,0.86,0.76,,80 µM,,
O=C1OC(C(O)CO)C(O)=C1OCCCOc1no[n+]([O-])c1-c1ccccc1 (configuration not stated),> 100 µM,3.44,32 µM,1.71,-1.35,,392 µM,,
O=C1OC(C(O)CO)C(O)=C1OCCCCCCO[N+](=O)[O-] (configuration not stated),> 100 µM,3.56,7.1 µM,0.84,-1.93,,> 1000 µM,,
